Source: ChEMBL document CHEMBL4145585, “Structures and Activities of Tiahuramides A-C, Cyclic Depsipeptides from a Tahitian Collection of the Marine Cyanobacterium Lyngbya majuscula” (J Nat Prod, 2018)
pIC50: −log10 of the molar value. Values after ≈ are worked out from the molar mass of the structure shown. Active and inactive are the calls of the source. No cut-off for these calls is given here.

Experiments:
Micrococcus luteus = assay: Antimicrobial activity against Micrococcus luteus CIP A270 after 24 hrs by broth micro dilution assay; format: functional; conditions: CIP A270, 24 h
Summary of the method: (§1)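 Compounds were in DMSO (at most 5% of total volume) and were incubated with the strain in PB medium in 96-well plates at 37 °C for 24 h with stirring. Growth was read as optical density at 630 nm. Runs were in triplicate and averaged. Wells without growth were plated on rich solid medium to tell bacteriostatic from bactericidal action.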

Shewanella baltica = assay: Antimicrobial activity against Shewanella baltica CIP 105850T after 24 hrs by broth micro dilution assay; format: functional; summary of the method: as §1
SH-SY5Y [1] = assay: Cytotoxicity against human SH-SY5Y cells assessed as decrease in cell viability after 24 hrs by MTT assay; format: functional, cell-based
Summary of the method: (§2)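 SH-SY5Y cells were grown in DMEM/F-12 with 10% FBS at 37 °C in 5% CO2. Cells were seeded at 5 × 10^4 per well one day ahead, then treated at 0.001–100 μM for 24 h. MTT at 500 μg/mL was added for 1 h at 37 °C, cells were lysed with 5% SDS, and absorbance was read at 595 nm. The saponin death control was subtracted, and IC50 came from a log(inhibitor)–response fit.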

Aeromonas salmonicida = assay: Antimicrobial activity against Aeromonas salmonicida subsp. salmonicida CIP 103209T after 24 hrs by broth micro dilution assay; format: functional; summary of the method: as §1
Escherichia coli = assay: Antimicrobial activity against Escherichia coli CIP 54.8 after 24 hrs by broth micro dilution assay; format: functional; conditions: CIP 54.8, 24 h; summary of the method: as §1
SH-SY5Y [2] = assay: Induction of cell death in human SH-SY5Y cells at 15 uM pretreated with caspase inhibitor ZVAD-FMK for 24 hrs followed by compound addition measured after 6 hrs by MTT assay; format: functional, cell-based
Summary of the method: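 SH-SY5Y cells were seeded as for MTT and preincubated with 40 μM Z-VAD-FMK for 24 h. Compound was then added (5, 10, 15 μM) for 6 h, and viability was read by MTT as % of untreated cells. Staurosporine (0.5 μM) was the apoptosis control. Data are mean ± SEM of three independent experiments in triplicate, with Student's t test.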

SH-SY5Y [3] = assay: Induction of apoptosis in human SH-SY5Y cells at 6 uM after 6 hrs by Annexin V-FITC/PI staining based flow cytometry; format: functional
Summary of the method: (§3)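 SH-SY5Y cells were seeded at 1 × 10^6 per well and treated 6 h at 6 μM. Cells were washed in PBS and stained with annexin V–FITC and propidium iodide for 15 min. 10 000 events were analysed by imaging flow cytometry and classed as viable, apoptotic, late apoptotic or necrotic. Staurosporine (1 μM) was the death control. Data are mean ± SEM of three experiments, with Student's t test.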

Vibrio anguillarum = assay: Antimicrobial activity against Vibrio anguillarum CIP 63.36T after 24 hrs by broth micro dilution assay; format: functional; summary of the method: as §1
Paracentrotus lividus [4] = assay: Antiproliferative activity against Paracentrotus lividus eggs assessed as inhibition of first cell division measured 75 mins post fertilization by inverted microscopy; conditions: 1.25 h
SH-SY5Y [5] = assay: Induction of apoptosis in human SH-SY5Y cells assessed as necrotic cells at 6 uM after 6 hrs by Annexin V-FITC/PI staining based flow cytometry; format: functional; summary of the method: as §3
SH-SY5Y [6] = assay: Induction of apoptosis in human SH-SY5Y cells at 1 uM after 6 hrs by Annexin V-FITC/PI staining based flow cytometry; format: functional, cell-based
Summary of the method: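 SH-SY5Y cells in DMEM/F-12 with 10% FBS at 37 °C, 5% CO2, seeded at 1 × 10^6 cells per well and exposed 6 h. They were then washed in PBS, stained 15 min with annexin V–FITC plus propidium iodide in binding buffer, and 10 000 events were read by imaging flow cytometry. Cells were classed as viable, apoptotic, late apoptotic or necrotic. Three independent experiments; mean ± SEM; Student's t test vs untreated cells.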

Paracentrotus lividus [7] = assay: Antiproliferative activity against Paracentrotus lividus eggs assessed as inhibition of first cell division at 4 uM measured 75 mins post fertilization by inverted microscopy relative to control; format: functional; conditions: 1.25 h
Summary of the method: (§4)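 Paracentrotus lividus gametes were collected after acetylcholine injection into the coelomic cavity. Fertilized eggs were incubated with compound at 0–30 μM in 96-well microplates. Dividing eggs were scored under an inverted microscope at 75 min post-fertilization, when control eggs had completed first cleavage. The percentage of dividing eggs was recorded.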

Paracentrotus lividus [8] = assay: Induction of morphological changes in Paracentrotus lividus eggs assessed as granulations of plasmic membrane at 5 uM measured 80 to 120 mins post fertilization by reversed optical microscopy; format: functional, organism-based
Summary of the method: (§5)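 P. lividus fertilized eggs were kept with 5 μM compound, with controls in seawater containing 1% MeOH. Morphology was scored under a reversed optical microscope (20×) at 80 min, 120 min and 18 h post-fertilization. The percentage of each typical phenotype was recorded.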

Paracentrotus lividus [9] = assay: Inhibition of cell division in Paracentrotus lividus eggs assessed as reduction in reaching mesenchymal blastula stage at 5 uM measured 18 hrs post fertilization by reversed optical microscopy; format: functional, organism-based; summary of the method: as §5
Paracentrotus lividus [10] = assay: Antiproliferative activity against Paracentrotus lividus eggs assessed as inhibition of first cell division at 2 uM measured 75 mins post fertilization by inverted microscopy relative to control; format: functional; conditions: 1.25 h; summary of the method: as §4
Paracentrotus lividus [11] = assay: Induction of morphological changes in Paracentrotus lividus eggs assessed as membrane blebbing at 5 uM measured 80 to 120 mins post fertilization by reversed optical microscopy; format: functional, organism-based; summary of the method: as §5
Paracentrotus lividus [12] = assay: Induction of apoptosis in Paracentrotus lividus eggs assessed as DNA condensation at 5 uM measured 30 mins post fertilization by DAPI staining staining based assay; format: functional, organism-based
Summary of the method: (§6)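 Fertilized P. lividus eggs were treated with 5 μM compound and stained with DAPI to show nuclear DNA at 30 and 60 min post-fertilization. Chromatin state was compared with untreated control eggs.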

Paracentrotus lividus [13] = assay: Antiproliferative activity against Paracentrotus lividus eggs assessed as inhibition of cell division at 5 uM measured 80 mins post fertilization by reversed optical microscopy; format: functional, organism-based; summary of the method: as §5
Paracentrotus lividus [14] = assay: Antiproliferative activity against Paracentrotus lividus eggs assessed as cells divided with formation of extracellular cytoplasmic granules at 5 uM measured 80 mins post fertilization by reversed optical microscopy; format: functional; summary of the method: as §5
Paracentrotus lividus [15] = assay: Cell cycle arrest in Paracentrotus lividus eggs assessed as dispersion of condensed DNA in nucleus at 5 uM measured 60 mins post fertilization by DAPI staining staining based assay; format: functional, organism-based; summary of the method: as §6
Paracentrotus lividus [16] = assay: Induction of apoptosis in Paracentrotus lividus eggs assessed as DNA localization at nuclear periphery at 5 uM measured 30 mins post fertilization by DAPI staining staining based assay; format: functional, organism-based; summary of the method: as §6
Paracentrotus lividus [17] = assay: Induction of DNA fragmentation in Paracentrotus lividus eggs at 5 uM measured 60 mins post fertilization by TUNEL based fluorescence assay; format: functional, organism-based
Summary of the method: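 P. lividus eggs were treated with 5 μM compound. Before first division (60 min post-fertilization), fluorescent TUNEL labelling of 3′-OH DNA ends was done. DNase-treated eggs served as positive control and untreated eggs as negative control.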

SH-SY5Y [18] = assay: Cytotoxicity against human SH-SY5Y cells assessed as decrease in cell viability at 0.001 to 100 uM after 24 hrs by MTT assay; format: functional, cell-based; summary of the method: as §2

MIC (Micrococcus luteus) [µM] | MIC (Shewanella baltica) [µM] | MIC (Aeromonas salmonicida) [µM] | MIC (Escherichia coli) [µM] | MIC (Vibrio anguillarum) [µM] | SMILES | pIC50 (SH-SY5Y [1]) | pIC50 (Paracentrotus lividus [4]) | also measured
17 (≈ 12.6 µg/mL) | 16 (≈ 11.9 µg/mL) | 6.7 to 7 (≈ 4.96 to 5.19 µg/mL) | 14 (≈ 10.4 µg/mL) | 7 to 7.4 (≈ 5.19 to 5.48 µg/mL) | CCCCC[C@H]1OC(=O)[C@H]([C@@H](C)CC)N(C)C(=O)[C@@H]2CCCN2C(=O)[C@H](Cc2ccccc2)OC(=O)[C@H](C(C)C)N(C)C(=O)[C@H](C(C)C)NC(=O)[C@H]1C | 5.22 | 5.15 | Activity (SH-SY5Y [2]): Active; Activity (SH-SY5Y [3]): 7.9%; Activity (SH-SY5Y [5]): 36%
– | – | – | – | – | CN[C@@H]1C[C@H]2O[C@@](C)([C@@H]1OC)n1c3ccccc3c3c4c(c5c6ccccc6n2c5c31)C(=O)NC4 | – | – | Activity (SH-SY5Y [6]): Active
29 (≈ 21.4 µg/mL) | 22 (≈ 16.3 µg/mL) | 9.4 (≈ 6.95 µg/mL) | 12 (≈ 8.87 µg/mL) | 8.5 (≈ 6.28 µg/mL) | C=CCCC[C@H]1OC(=O)[C@H]([C@@H](C)CC)N(C)C(=O)[C@@H]2CCCN2C(=O)[C@H](Cc2ccccc2)OC(=O)[C@H](C(C)C)N(C)C(=O)[C@H](C(C)C)NC(=O)[C@H]1C | 4.85 | 5.41 | inhibition at 4 µM (Paracentrotus lividus [7]): 60%; Activity (Paracentrotus lividus [8]): Active; inhibition (Paracentrotus lividus [9]): Active; inhibition at 2 µM (Paracentrotus lividus [10]): 10%; Activity (Paracentrotus lividus [11]): Active; Activity (Paracentrotus lividus [12]): Active; inhibition (Paracentrotus lividus [13]): Active; Activity (Paracentrotus lividus [14]): 8%; Activity (Paracentrotus lividus [15]): Active; Activity (Paracentrotus lividus [16]): Active; Activity (Paracentrotus lividus [17]): Active
47 (≈ 34.6 µg/mL) | > 50 | 27 (≈ 19.9 µg/mL) | 35 (≈ 25.8 µg/mL) | 33 (≈ 24.3 µg/mL) | C#CCCC[C@H]1OC(=O)[C@H]([C@@H](C)CC)N(C)C(=O)[C@@H]2CCCN2C(=O)[C@H](Cc2ccccc2)OC(=O)[C@H](C(C)C)N(C)C(=O)[C@H](C(C)C)NC(=O)[C@H]1C | – | 4.96 | Activity (SH-SY5Y [18]): inactive
